Results from ChEMBL document CHEMBL3864121, “Development of ebsulfur analogues as potent antibacterials against methicillin-resistant Staphylococcus aureus” (Bioorg Med Chem, 2016).
≈ marks a conversion by molar mass, not a printed value.

System: Staphylococcus aureus
Test: Antibacterial activity against methicillin-sensitive Staphylococcus aureus ATCC 6538 measured after overnight incubation by broth double-dilution method
Assay type: functional
Conditions: not given
How it was run: (§1)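 MIC by broth double-dilution in liquid Mueller-Hinton medium. Values are reported in µg/mL.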

SMILES	MIC
Cc1cc(C)cc(-n2sc3ccccc3c2=O)c1	7.8 µg/mL (≈ 30.5 µM)
CC(C)Cn1c(=O)c2ccccc2[s+]1[O-] (stereo not given)	> 125 µg/mL

System: Staphylococcus aureus
Test: Antibacterial activity against methicillin-sensitive Staphylococcus aureus ATCC 25923 measured after overnight incubation by broth double-dilution method
Assay type: functional
Conditions: not given
How it was run: as §1

SMILES	MIC
Cc1cc(C)cc(-n2sc3ccccc3c2=O)c1	7.8 µg/mL (≈ 30.5 µM)
CC(C)Cn1c(=O)c2ccccc2[s+]1[O-] (stereo not given)	> 125 µg/mL

System: Staphylococcus aureus
Test: Antibacterial activity against methicillin-sensitive Staphylococcus aureus ATCC 29213 measured after overnight incubation by broth double-dilution method
Assay type: functional
Conditions: not given
How it was run: as §1

SMILES	MIC
Cc1cc(C)cc(-n2sc3ccccc3c2=O)c1	3.9 µg/mL (≈ 15.3 µM)
CC(C)Cn1c(=O)c2ccccc2[s+]1[O-] (stereo not given)	> 125 µg/mL

System: Staphylococcus aureus
Test: Antibacterial activity against methicillin-resistant Staphylococcus aureus ATCC 33591 measured after overnight incubation by broth double-dilution method
Assay type: functional
Conditions: not given
How it was run: as §1

SMILES	MIC
Cc1cc(C)cc(-n2sc3ccccc3c2=O)c1	1 µg/mL (≈ 3.92 µM)
CC(C)Cn1c(=O)c2ccccc2[s+]1[O-] (stereo not given)	> 125 µg/mL

System: Staphylococcus aureus
Test: Antibacterial activity against methicillin-resistant Staphylococcus aureus 1 measured after overnight incubation by broth double-dilution method
Assay type: functional
Conditions: not given
How it was run: as §1

SMILES	MIC
Cc1cc(C)cc(-n2sc3ccccc3c2=O)c1	7.8 µg/mL (≈ 30.5 µM)
CC(C)Cn1c(=O)c2ccccc2[s+]1[O-] (stereo not given)	> 125 µg/mL

System: Staphylococcus aureus
Test: Antibacterial activity against methicillin-resistant Staphylococcus aureus 2 measured after overnight incubation by broth double-dilution method
Assay type: functional
Conditions: not given
How it was run: as §1

SMILES	MIC
Cc1cc(C)cc(-n2sc3ccccc3c2=O)c1	7.8 µg/mL (≈ 30.5 µM)
CC(C)Cn1c(=O)c2ccccc2[s+]1[O-] (stereo not given)	> 125 µg/mL

System: Staphylococcus aureus
Test: Antibacterial activity against methicillin-resistant Staphylococcus aureus BRS3 measured after overnight incubation by broth double-dilution method
Assay type: functional
Conditions: not given
How it was run: as §1

SMILES	MIC
Cc1cc(C)cc(-n2sc3ccccc3c2=O)c1	7.8 µg/mL (≈ 30.5 µM)
CC(C)Cn1c(=O)c2ccccc2[s+]1[O-] (stereo not given)	> 125 µg/mL

System: Staphylococcus aureus
Test: Antibacterial activity against methicillin-resistant Staphylococcus aureus C1 measured after overnight incubation by broth double-dilution method
Assay type: functional
Conditions: not given
How it was run: as §1

SMILES	MIC
Cc1cc(C)cc(-n2sc3ccccc3c2=O)c1	3.9 µg/mL (≈ 15.3 µM)
CC(C)Cn1c(=O)c2ccccc2[s+]1[O-] (stereo not given)	> 125 µg/mL

System: Staphylococcus aureus
Test: Antibacterial activity against methicillin-resistant Staphylococcus aureus C2 measured after overnight incubation by broth double-dilution method
Assay type: functional
Conditions: not given
How it was run: as §1

SMILES	MIC
Cc1cc(C)cc(-n2sc3ccccc3c2=O)c1	3.9 µg/mL (≈ 15.3 µM)
CC(C)Cn1c(=O)c2ccccc2[s+]1[O-] (stereo not given)	> 125 µg/mL

System: Staphylococcus aureus
Test: Antibacterial activity against methicillin-resistant Staphylococcus aureus C7 measured after overnight incubation by broth double-dilution method
Assay type: functional
Conditions: not given
How it was run: as §1

SMILES	MIC
Cc1cc(C)cc(-n2sc3ccccc3c2=O)c1	3.9 µg/mL (≈ 15.3 µM)
CC(C)Cn1c(=O)c2ccccc2[s+]1[O-] (stereo not given)	> 125 µg/mL

System: Staphylococcus aureus
Test: Antibacterial activity against methicillin-resistant Staphylococcus aureus C14 measured after overnight incubation by broth double-dilution method
Assay type: functional
Conditions: not given
How it was run: as §1

SMILES	MIC
Cc1cc(C)cc(-n2sc3ccccc3c2=O)c1	15.6 µg/mL (≈ 61.1 µM)
CC(C)Cn1c(=O)c2ccccc2[s+]1[O-] (stereo not given)	> 125 µg/mL

System: Staphylococcus aureus
Test: Antibacterial activity against methicillin-resistant Staphylococcus aureus C16 measured after overnight incubation by broth double-dilution method
Assay type: functional
Conditions: not given
How it was run: as §1

SMILES	MIC
Cc1cc(C)cc(-n2sc3ccccc3c2=O)c1	7.8 µg/mL (≈ 30.5 µM)
CC(C)Cn1c(=O)c2ccccc2[s+]1[O-] (stereo not given)	> 125 µg/mL

System: Staphylococcus aureus
Test: Antibacterial activity against methicillin-resistant Staphylococcus aureus C19 measured after overnight incubation by broth double-dilution method
Assay type: functional
Conditions: not given
How it was run: as §1

SMILES	MIC
Cc1cc(C)cc(-n2sc3ccccc3c2=O)c1	7.8 µg/mL (≈ 30.5 µM)
CC(C)Cn1c(=O)c2ccccc2[s+]1[O-] (stereo not given)	> 125 µg/mL

System: Staphylococcus aureus
Test: Antibacterial activity against methicillin-resistant Staphylococcus aureus G1 measured after overnight incubation by broth double-dilution method
Assay type: functional
Conditions: not given
How it was run: as §1

SMILES	MIC
Cc1cc(C)cc(-n2sc3ccccc3c2=O)c1	7.8 µg/mL (≈ 30.5 µM)
CC(C)Cn1c(=O)c2ccccc2[s+]1[O-] (stereo not given)	> 125 µg/mL

System: Staphylococcus aureus
Test: Antibacterial activity against methicillin-resistant Staphylococcus aureus G6 measured after overnight incubation by broth double-dilution method
Assay type: functional
Conditions: not given
How it was run: as §1

SMILES	MIC
Cc1cc(C)cc(-n2sc3ccccc3c2=O)c1	7.8 µg/mL (≈ 30.5 µM)
CC(C)Cn1c(=O)c2ccccc2[s+]1[O-] (stereo not given)	> 125 µg/mL

System: Staphylococcus aureus
Test: Antibacterial activity against methicillin-resistant Staphylococcus aureus G12 measured after overnight incubation by broth double-dilution method
Assay type: functional
Conditions: not given
How it was run: as §1

SMILES	MIC
Cc1cc(C)cc(-n2sc3ccccc3c2=O)c1	7.8 µg/mL (≈ 30.5 µM)
CC(C)Cn1c(=O)c2ccccc2[s+]1[O-] (stereo not given)	> 125 µg/mL

System: Staphylococcus aureus
Test: Antibacterial activity against methicillin-resistant Staphylococcus aureus G14 measured after overnight incubation by broth double-dilution method
Assay type: functional
Conditions: not given
How it was run: as §1

SMILES	MIC
Cc1cc(C)cc(-n2sc3ccccc3c2=O)c1	3.9 µg/mL (≈ 15.3 µM)
CC(C)Cn1c(=O)c2ccccc2[s+]1[O-] (stereo not given)	> 125 µg/mL

System: Staphylococcus aureus
Test: Antibacterial activity against methicillin-resistant Staphylococcus aureus NRS4 measured after overnight incubation by broth double-dilution method
Assay type: functional
Conditions: not given
How it was run: as §1

SMILES	MIC
Cc1cc(C)cc(-n2sc3ccccc3c2=O)c1	7.8 µg/mL (≈ 30.5 µM)
CC(C)Cn1c(=O)c2ccccc2[s+]1[O-] (stereo not given)	> 125 µg/mL

System: Staphylococcus aureus
Test: Antibacterial activity against methicillin-resistant Staphylococcus aureus NRS51 measured after overnight incubation by broth double-dilution method
Assay type: functional
Conditions: not given
How it was run: as §1

SMILES	MIC
Cc1cc(C)cc(-n2sc3ccccc3c2=O)c1	7.8 µg/mL (≈ 30.5 µM)
CC(C)Cn1c(=O)c2ccccc2[s+]1[O-] (stereo not given)	> 125 µg/mL

System: Staphylococcus aureus
Test: Antibacterial activity against methicillin-resistant Staphylococcus aureus NRS77 measured after overnight incubation by broth double-dilution method
Assay type: functional
Conditions: not given
How it was run: as §1

SMILES	MIC
Cc1cc(C)cc(-n2sc3ccccc3c2=O)c1	7.8 µg/mL (≈ 30.5 µM)
CC(C)Cn1c(=O)c2ccccc2[s+]1[O-] (stereo not given)	> 125 µg/mL

System: Staphylococcus aureus
Test: Antibacterial activity against methicillin-resistant Staphylococcus aureus S14 measured after overnight incubation by broth double-dilution method
Assay type: functional
Conditions: not given
How it was run: as §1

SMILES	MIC
Cc1cc(C)cc(-n2sc3ccccc3c2=O)c1	≤ 0.25 µg/mL
CC(C)Cn1c(=O)c2ccccc2[s+]1[O-] (stereo not given)	> 125 µg/mL

System: Staphylococcus aureus
Test: Antibacterial activity against methicillin-resistant Staphylococcus aureus S17 measured after overnight incubation by broth double-dilution method
Assay type: functional
Conditions: not given
How it was run: as §1

SMILES	MIC
Cc1cc(C)cc(-n2sc3ccccc3c2=O)c1	3.9 µg/mL (≈ 15.3 µM)
CC(C)Cn1c(=O)c2ccccc2[s+]1[O-] (stereo not given)	> 125 µg/mL

System: Staphylococcus aureus
Test: Antibacterial activity against methicillin-resistant Staphylococcus aureus S22 measured after overnight incubation by broth double-dilution method
Assay type: functional
Conditions: not given
How it was run: as §1

SMILES	MIC
Cc1cc(C)cc(-n2sc3ccccc3c2=O)c1	3.9 µg/mL (≈ 15.3 µM)
CC(C)Cn1c(=O)c2ccccc2[s+]1[O-] (stereo not given)	> 125 µg/mL

System: Staphylococcus aureus
Test: Antibacterial activity against methicillin-resistant Staphylococcus aureus S24 measured after overnight incubation by broth double-dilution method
Assay type: functional
Conditions: not given
How it was run: as §1

SMILES	MIC
Cc1cc(C)cc(-n2sc3ccccc3c2=O)c1	7.8 µg/mL (≈ 30.5 µM)
CC(C)Cn1c(=O)c2ccccc2[s+]1[O-] (stereo not given)	> 125 µg/mL

System: Staphylococcus aureus
Test: Antibacterial activity against methicillin-resistant Staphylococcus aureus USA100 measured after overnight incubation by broth double-dilution method
Assay type: functional
Conditions: not given
How it was run: as §1

SMILES	MIC
Cc1cc(C)cc(-n2sc3ccccc3c2=O)c1	3.9 µg/mL (≈ 15.3 µM)
CC(C)Cn1c(=O)c2ccccc2[s+]1[O-] (stereo not given)	> 125 µg/mL

System: Staphylococcus aureus
Test: Antibacterial activity against methicillin-resistant Staphylococcus aureus USA200 measured after overnight incubation by broth double-dilution method
Assay type: functional
Conditions: not given
How it was run: as §1

SMILES	MIC
Cc1cc(C)cc(-n2sc3ccccc3c2=O)c1	7.8 µg/mL (≈ 30.5 µM)
CC(C)Cn1c(=O)c2ccccc2[s+]1[O-] (stereo not given)	> 125 µg/mL

System: Staphylococcus aureus
Test: Antibacterial activity against methicillin-resistant Staphylococcus aureus USA300 measured after overnight incubation by broth double-dilution method
Assay type: functional
Conditions: not given
How it was run: as §1

SMILES	MIC
Cc1cc(C)cc(-n2sc3ccccc3c2=O)c1	7.8 µg/mL (≈ 30.5 µM)
CC(C)Cn1c(=O)c2ccccc2[s+]1[O-] (stereo not given)	> 125 µg/mL

System: Staphylococcus aureus
Test: Antibacterial activity against methicillin-resistant Staphylococcus aureus USA600 measured after overnight incubation by broth double-dilution method
Assay type: functional
Conditions: not given
How it was run: as §1

SMILES	MIC
Cc1cc(C)cc(-n2sc3ccccc3c2=O)c1	7.8 µg/mL (≈ 30.5 µM)
CC(C)Cn1c(=O)c2ccccc2[s+]1[O-] (stereo not given)	> 125 µg/mL

System: Staphylococcus epidermidis
Test: Antibacterial activity against Staphylococcus epidermidis ATCC 35984 measured after overnight incubation by broth double-dilution method
Assay type: functional
Conditions: RP62A
How it was run: (§2)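 MIC by broth double-dilution in Mueller-Hinton medium. Re-testing at the time-kill inoculum used 1×10^6 CFU/mL.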

SMILES	MIC
Cc1cc(C)cc(-n2sc3ccccc3c2=O)c1	3.9 µg/mL (≈ 15.3 µM)
CC(C)Cn1c(=O)c2ccccc2[s+]1[O-] (stereo not given)	> 125 µg/mL

System: Enterococcus faecalis
Test: Antibacterial activity against Enterococcus faecalis ATCC 29212 measured after overnight incubation by broth double-dilution method
Assay type: functional
Conditions: not given
How it was run: as §2

SMILES	MIC
Cc1cc(C)cc(-n2sc3ccccc3c2=O)c1	15.6 µg/mL (≈ 61.1 µM)
CC(C)Cn1c(=O)c2ccccc2[s+]1[O-] (stereo not given)	> 125 µg/mL

System: Enterococcus faecalis
Test: Antibacterial activity against Enterococcus faecalis ATCC 49533 measured after overnight incubation by broth double-dilution method
Assay type: functional
Conditions: not given
How it was run: as §2

SMILES	MIC
Cc1cc(C)cc(-n2sc3ccccc3c2=O)c1	15.6 µg/mL (≈ 61.1 µM)
CC(C)Cn1c(=O)c2ccccc2[s+]1[O-] (stereo not given)	> 125 µg/mL

System: Enterococcus faecium
Test: Antibacterial activity against Enterococcus faecium BM4105-RF measured after overnight incubation by broth double-dilution method
Assay type: functional
Conditions: not given
How it was run: as §1

SMILES	MIC
Cc1cc(C)cc(-n2sc3ccccc3c2=O)c1	15.6 µg/mL (≈ 61.1 µM)
CC(C)Cn1c(=O)c2ccccc2[s+]1[O-] (stereo not given)	> 125 µg/mL

System: Enterococcus
Test: Antibacterial activity against Vancomycin-resistant Enterococcus measured after overnight incubation by broth double-dilution method
Assay type: functional
Conditions: not given
How it was run: as §1

SMILES	MIC
Cc1cc(C)cc(-n2sc3ccccc3c2=O)c1	3.9 µg/mL (≈ 15.3 µM)
CC(C)Cn1c(=O)c2ccccc2[s+]1[O-] (stereo not given)	> 125 µg/mL

System: Listeria monocytogenes
Test: Antibacterial activity against Listeria monocytogenes ATCC 19115 measured after overnight incubation by broth double-dilution method
Assay type: functional
Conditions: not given
How it was run: as §2

SMILES	MIC
Cc1cc(C)cc(-n2sc3ccccc3c2=O)c1	7.8 µg/mL (≈ 30.5 µM)
CC(C)Cn1c(=O)c2ccccc2[s+]1[O-] (stereo not given)	> 125 µg/mL

System: Mycolicibacterium smegmatis
Test: Antibacterial activity against Mycobacterium smegmatis MC2-155 measured after overnight incubation by broth double-dilution method
Assay type: functional
Conditions: str. MC2 155
How it was run: as §1

SMILES	MIC
Cc1cc(C)cc(-n2sc3ccccc3c2=O)c1	3.9 µg/mL (≈ 15.3 µM)
CC(C)Cn1c(=O)c2ccccc2[s+]1[O-] (stereo not given)	> 125 µg/mL
